Here are results for nine compounds from ChEMBL document CHEMBL1157772, “In vitro cytotoxic activity of isolated acridones alkaloids from Zanthoxylum leprieurii Guill. et Perr” (Bioorg Med Chem, 2010).

The structures appear in SMILES notation. pIC50: −log10 of the molar value.

Assay type in all cases: functional, cell-based
Assay [1] relates to A549. The assay can be described thus: Cytotoxicity against human A549 cells after 48 hrs by resazurin reduction assay. The note with it: A549, 48 h. The method in brief:
(§1)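 Cell lines from ATCC, grown in MEM with Earle's salts, 10% fetal calf serum, vitamins, sodium pyruvate, non-essential amino acids, penicillin/streptomycin, at 37 °C, 5% CO2. Cells (5 × 10^3/well) adhered 16 h, then exposed 48 h to increasing concentrations in medium with 0.25% (v/v) final DMSO. Resazurin reduction read by fluorescence (ex 530/em 590 nm). IC50 as mean ± SD, two experiments in triplicate.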

Assay [2] in a line: Cytotoxicity against human WS1 cells after 48 hrs by resazurin reduction assay. The note with it: WS1, 48 h. The method in brief: as §1
A general note: Resazurin is reduced to fluorescent resorufin, in cell work by metabolically active cells.

Assay [3] has as its system DLD-1. The assay can be described thus: Cytotoxicity against human DLD1 cells after 48 hrs by resazurin reduction assay. The note with it: DLD-1, 48 h. The method, boiled down: as §1

`COc1cc2c(c(O)c1OC)c(=O)c1ccccc1n2C` [ARBORININE]: the pIC50 in assay [1] is 4.46; in assay [2], 4.25; in assay [3], 4.13.

As for `COc1c(O)cc2c(c1OC)c(=O)c1ccccc1n2C`, the results for the pIC50 in assay [1], in assay [2] and in assay [3] were 4.28, 4.13 and 4.11, respectively.

With `COc1cc2ccc(=O)oc2cc1OC` [SCOPARONE], the pIC50 in assay [1], in assay [2] and in assay [3] was under 4.00 throughout.

As to `CCCCCCCCCCCCCCCCCCCCCCCC(=O)NCCc1ccc(O)cc1`, the pIC50 in assay [1], in assay [2] and in assay [3] was under 4.00 throughout.

For `COc1cc(O)c2c(=O)c3ccccc3n(C)c2c1`, the pIC50 in assay [1] was 4.51; in assay [2], 4.29; in assay [3], 4.57.

As to `COc1ccc([C@@H]2CC(=O)c3c(O)cc(O[C@@H]4O[C@H](CO[C@@H]5O[C@@H](C)[C@H](O)[C@@H](O)[C@H]5O)[C@@H](O)[C@H](O)[C@H]4O)cc3O2)cc1O` [HESPERIDIN], the negative logarithm of the IC50 (pIC50) in assay [1], in assay [2] and in assay [3] was under 4.00 each time.

For the compound `COc1cc(O)c(OC)c2c1c(=O)c1ccccc1n2C`, the pIC50 in assay [1], in assay [2] and in assay [3] was under 4.00 each time.

On to `COc1cc([C@@H]2c3cc4c(cc3[C@@H](O[C@@H]3O[C@@H]5CO[C@@H](C)O[C@H]5[C@H](O)[C@H]3O)[C@H]3COC(=O)[C@H]23)OCO4)cc(OC)c1O` [ETOPOSIDE], for which the pIC50 is 4.80 in assay [1], 5.37 in assay [2] and 5.00 in assay [3].

With `COc1cc(O)cc2c1c(=O)c1ccccc1n2C` [TEGERRARDIN A], the results for the pIC50 in assay [1], in assay [2] and in assay [3] were 4.44, 4.38 and 4.15, respectively.

The term pIC50 denotes the IC50 on a negative log10 scale, so that one unit is a factor of ten.
